Results published in EPA's CvTdb concentration-time database.

Columns and labels:
[1] = tested on: human; experiment: concentration in urine after dosing; conditions: dosed: benzene, 30 mg/m^3, inhalation, duration: 4 hr, male
How it was run: (§1)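 Points were largely digitised from plot screenshots with WebPlotDigitizer or otherwise copied from tables, and they remain in the units each source reported. They come from published in vivo toxicokinetic studies and two structured collections. Sampling and analytical methods follow each source and were often not reported.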

[2] = tested on: human; experiment: concentration in urine after dosing; conditions: dosed: benzene, 30 mg/m^3, inhalation, duration: 4 hr, male; remark: listed apart in the source
How it was run: as §1

[3] = tested on: human; experiment: concentration in urine after dosing; negative times count back from the end of exposure; conditions: dosed: benzene, 30 mg/m^3, inhalation, duration: 4 hr, male
How it was run: as §1

[4] = tested on: frog; experiment: concentration in embryo medium after dosing; conditions: dosed: musk moskene, 400 ug/L embryo medium, dermal, duration: 10 days, xenopus laevis
How it was run: as §1

[5] = tested on: mouse; experiment: concentration in lung after dosing; conditions: dosed: dichloromethane, iv, male, B6C3F1
How it was run: as §1

[6] = tested on: mouse; experiment: concentration in body after dosing; conditions: dosed: dichloromethane, iv, male, B6C3F1
How it was run: as §1

[7] = tested on: mouse; experiment: concentration in liver after dosing; conditions: dosed: dichloromethane, iv, male, B6C3F1
How it was run: as §1

[8] = tested on: mouse; experiment: concentration in kidney after dosing; conditions: dosed: dichloromethane, iv, male, B6C3F1
How it was run: as §1

[9] = tested on: human; experiment: concentration in blood after dosing; negative times count back from the end of exposure; conditions: dosed: dichloromethane, inhalation, duration: 6 hr, male
How it was run: as §1

[10] = tested on: human; experiment: concentration in expired air after dosing; negative times count back from the end of exposure; conditions: dosed: dichloromethane, inhalation, duration: 6 hr, male
How it was run: as §1

Oc1ccccc1 [phenol]
Conditions | concentration in urine [µM]
[1], 0 h | 72.9
[1], 2 h | 113
[1], 4 h | 226
[1], 6 h | 207
[1], 8 h | 143
[1], 10 h | 180
[1], 12.06 h | 144
[1], 14 h | 87.1
[1], 20.36 h | 70.2
[1], 24.06 h | 112
[1], 27.03 h | 80.5
[1], 32 h | 82.7
[1], 38.06 h | 73.4
[1], 42.55 h | 45.5
[1], 47.58 h | 65.6
[1], 52.48 h | 50.5
[2], 0 h | 61.4
[2], 2 h | 82.2
[2], 4 h | 186
[2], 5.939 h | 193
[2], 8 h | 143
[2], 10 h | 129
[2], 12.06 h | 109
[2], 14.36 h | 102
[2], 15.52 h | 80.2
[2], 23.33 h | 176
[2], 26.24 h | 68.4
[2], 37.03 h | 45.6
[2], 38.55 h | 45
[2], 46.55 h | 87.7
[2], 47.52 h | 141
[2], 52 h | 95.1
[3], 0 h | 314
[3], 1.939 h | 244
[3], 4 h | 187
[3], 6.061 h | 200
[3], 8 h | 99.3
[3], 10.06 h | 114
[3], 18 h | 121
[3], 24.55 h | 51
[3], 30 h | 39.3
[3], 34.12 h | 38
[3], 42.3 h | 38.5
[3], 50.48 h | 52.2

[3], during exposure
Conditions | concentration in urine [µM]
-4 h | 23.7
-2.061 h | 124

Cc1c([N+](=O)[O-])cc2c(c1[N+](=O)[O-])C(C)(C)CC2(C)C [musk moskene]
[4]
Conditions | concentration in embryo medium [ng/mL]
0.1638 h | 353
0.2136 h | 293
0.2621 h | 670
95.89 h | 46.5
168.63 h | 226
240 h | 175
240.21 h | 290
240.24 h | 222

ClCCl [dichloromethane]
Conditions | concentration in blood [ng/mL] | concentration in body [µg/g] | concentration in expired air [ppm] | concentration in kidney [µg/g] | concentration in liver [µg/g] | concentration in lung [µg/g]
[5], 1 h, 10 mg/kg | – | – | – | – | – | 4.11
[5], 1 h, 50 mg/kg | – | – | – | – | – | 2.96
[5], 3 h, 10 mg/kg | – | – | – | – | – | 2.56
[5], 3 h, 50 mg/kg | – | – | – | – | – | 1.54
[5], 4 h, 10 mg/kg | – | – | – | – | – | 1.29
[5], 4 h, 50 mg/kg | – | – | – | – | – | 1.23
[5], 20 min, 10 mg/kg | – | – | – | – | – | 1.71
[5], 20 min, 50 mg/kg | – | – | – | – | – | 6.19
[5], 40 min, 10 mg/kg | – | – | – | – | – | 3.57
[5], 40 min, 50 mg/kg | – | – | – | – | – | 3.98
[6], 1 h, 10 mg/kg | – | 0.14 | – | – | – | –
[6], 1 h, 50 mg/kg | – | 0.14 | – | – | – | –
[6], 3 h, 50 mg/kg | – | 0.028 | – | – | – | –
[6], 4 h, 50 mg/kg | – | 0.018 | – | – | – | –
[6], 20 min, 10 mg/kg | – | 1.3 | – | – | – | –
[6], 20 min, 50 mg/kg | – | 1.16 | – | – | – | –
[6], 40 min, 10 mg/kg | – | 0.076 | – | – | – | –
[6], 40 min, 50 mg/kg | – | 0.076 | – | – | – | –
[7], 1 h, 10 mg/kg | – | – | – | – | 4.11 | –
[7], 1 h, 50 mg/kg | – | – | – | – | 15.4 | –
[7], 3 h, 10 mg/kg | – | – | – | – | 2.56 | –
[7], 3 h, 50 mg/kg | – | – | – | – | 7.81 | –
[7], 4 h, 10 mg/kg | – | – | – | – | 1.29 | –
[7], 4 h, 50 mg/kg | – | – | – | – | 7.12 | –
[7], 20 min, 10 mg/kg | – | – | – | – | 3.45 | –
[7], 20 min, 50 mg/kg | – | – | – | – | 21.6 | –
[7], 40 min, 10 mg/kg | – | – | – | – | 3.57 | –
[7], 40 min, 50 mg/kg | – | – | – | – | 15.9 | –
[8], 1 h, 10 mg/kg | – | – | – | 1.99 | – | –
[8], 1 h, 50 mg/kg | – | – | – | 3.82 | – | –
[8], 3 h, 10 mg/kg | – | – | – | 1.31 | – | –
[8], 3 h, 50 mg/kg | – | – | – | 2.17 | – | –
[8], 4 h, 10 mg/kg | – | – | – | 0.78 | – | –
[8], 4 h, 50 mg/kg | – | – | – | 1.74 | – | –
[8], 20 min, 10 mg/kg | – | – | – | 1.86 | – | –
[8], 20 min, 50 mg/kg | – | – | – | 3.7 | – | –
[8], 40 min, 10 mg/kg | – | – | – | 1.56 | – | –
[8], 40 min, 50 mg/kg | – | – | – | 5.31 | – | –
[9], 1 h, 100 ppm | 150 | – | – | – | – | –
[9], 1 h, 350 ppm | 910 | – | – | – | – | –
[9], 6 h, 100 ppm | 62 | – | – | – | – | –
[9], 6 h, 350 ppm | 340 | – | – | – | – | –
[9], 16 h, 100 ppm | 12 | – | – | – | – | –
[9], 16 h, 350 ppm | 77 | – | – | – | – | –
[9], 24 h, 350 ppm | 36 | – | – | – | – | –
[10], 0.083 h, 100 ppm | – | – | 12.1 | – | – | –
[10], 0.083 h, 350 ppm | – | – | 81.3 | – | – | –
[10], 0.25 h, 100 ppm | – | – | 8.5 | – | – | –
[10], 0.25 h, 350 ppm | – | – | 58.9 | – | – | –
[10], 0.5 h, 100 ppm | – | – | 6.7 | – | – | –
[10], 0.5 h, 350 ppm | – | – | 38.7 | – | – | –
[10], 1 h, 100 ppm | – | – | 4.2 | – | – | –
[10], 1 h, 350 ppm | – | – | 25.1 | – | – | –
[10], 1.5 h, 100 ppm | – | – | 2.7 | – | – | –
[10], 1.5 h, 350 ppm | – | – | 17.7 | – | – | –
[10], 2 h, 100 ppm | – | – | 2.6 | – | – | –
[10], 2 h, 350 ppm | – | – | 14.9 | – | – | –
[10], 3 h, 100 ppm | – | – | 1.8 | – | – | –
[10], 3 h, 350 ppm | – | – | 10.3 | – | – | –
[10], 4 h, 100 ppm | – | – | 1.4 | – | – | –
[10], 4 h, 350 ppm | – | – | 8.3 | – | – | –
[10], 6 h, 350 ppm | – | – | 4.5 | – | – | –
[10], 8 h, 350 ppm | – | – | 3.2 | – | – | –
[10], 16 h, 350 ppm | – | – | 1.3 | – | – | –

during exposure
Conditions | concentration in blood, 100 ppm [ng/mL] | concentration in blood, 350 ppm [ng/mL] | concentration in expired air, 100 ppm [ppm] | concentration in expired air, 350 ppm [ppm]
[9], -1 h | 1050 | 5860 | – | –
[9], -3 h | 1110 | 5920 | – | –
[9], -6 h | 5 | 16 | – | –
[10], -1 h | – | – | 43.3 | 192
[10], -2 h | – | – | 42.8 | 190
[10], -3 h | – | – | 41.8 | 192
[10], -4 h | – | – | 41.2 | 176
[10], -4.5 h | – | – | 40.4 | 165
[10], -5 h | – | – | 39.4 | 155
[10], -5.5 h | – | – | 36.4 | 141
[10], -5.75 h | – | – | 34.6 | 126
[10], -36 s | – | – | 45.7 | 202
